Experimental data pooled from the literature.
Each line is one published result; the experiments were not run side by side.
HTR2B: 5-hydroxytryptamine receptor 2B (HTR2B, Homo sapiens, UniProt P41595)
blaNDM-1: Metallo-beta-lactamase type 2 (blaNDM-1, Klebsiella pneumoniae, UniProt C7C422)
HLA class I histocompatibility antigen, B alpha chain: HLA class I histocompatibility antigen, B alpha chain (Homo sapiens, UniProt P01889)

SMILES | target | read-out | action | technique | pH | setting | IC50 [µM]
C[C@H](N)[C@H](O)c1cccc(O)c1 | HTR2B | calcium signal | antagonist | fluorescence | – | – | 7.38
COc1ncccc1-c1cnn2ccc(N3CCN(C(=O)OC(C)C)CC3)nc12 | BMP-2-inducible protein kinase (BMP2K, Homo sapiens, UniProt Q9NSY1) | enzyme activity | inhibitor | – | – | – | 0.014
O=C(O)c1ccccn1 | blaNDM-1 | enzyme activity | inhibitor | fluorescence | – | – | 84
CSCC[C@H](NC(=O)[C@@H](NC(=O)[C@@H](NC(=O)[C@H](CC(C)C)NC(=O)[C@H](CC(N)=O)NC(=O)[C@H](CC(N)=O)NC(=O)[C@@H](NC(=O)[C@H](C)NC(=O)[C@@H](N)CC(C)C)[C@@H](C)O)C(C)C)C(C)C)C(=O)O | HLA class I histocompatibility antigen, B alpha chain | ligand displacement | – | radioligand | – | – | 0.055
Cc1c2ccncc2c(C)c2c1[nH]c1ccccc12 | blaNDM-1 | enzyme activity | inhibitor | – | – | – | > 30
c1ccc(CNCc2ccccn2)nc1 | blaNDM-1 | enzyme activity | inhibitor | fluorescence | – | – | 2.6
CC(C)C[C@H](NC(=O)[C@H](Cc1ccccc1)NC(=O)c1cnccn1)B(O)O | Complement C1r subcomponent (Homo sapiens, UniProt P00736) | enzyme activity | inhibitor | – | – | – | > 33
CCCCCNC(=N)N/N=C/c1c[nH]c2ccc(OC)cc12 | HTR2B | ligand displacement | – | radioligand | – | – | 0.008
CC[C@H](C)[C@H](NC(=O)[C@@H]1CCCN1C(=O)[C@@H](NC(=O)[C@H](CC(C)C)NC(=O)[C@H](CCC(N)=O)NC(=O)[C@H](Cc1ccccc1)NC(=O)[C@H](C)NC(=O)[C@@H](N)CCCCN)[C@@H](C)O)C(=O)N[C@@H](C)C(=O)N[C@H](C(=O)O)C(C)C | HLA class I histocompatibility antigen, B alpha chain | ligand displacement | – | radioligand | – | – | 8.6
COc1cc(CC(C)N)c(OC)cc1I (racemic) | 5-hydroxytryptamine receptor 2C (HTR2C, Homo sapiens, UniProt P28335) | ligand displacement | – | radioligand | – | – | 0.00046
O=C(O)C1CSC(C(=O)O)N1 (stereo not shown) | blaNDM-1 | enzyme activity | inhibitor | fluorescence | – | – | 55
C[C@H](N)Cn1ncc2ccc3c(c21)CCCO3 | D(3) dopamine receptor (Drd3, Rattus norvegicus, UniProt P19020) | ligand displacement | – | radioligand | – | – | 7.2
CC[C@H](C)[C@H](NC(=O)[C@H](CCCNC(=N)N)NC(=O)[C@H](CC(C)C)NC(=O)[C@@H](N)Cc1ccccc1)C(=O)N[C@@H](CCCNC(=N)N)C(=O)N1CCC[C@H]1C(=O)N[C@@H](CCCCN)C(=O)O | B2 bradykinin receptor (BDKRB2, Homo sapiens, UniProt P30411) | ligand displacement | – | radioligand | – | – | 0.14
C[C@H](NC(=O)[C@@H](CCC(=O)O)NC(=O)CN1CCN(CC(=O)O)CCN(CC(=O)O)CCN(CC(=O)O)CC1)C(=O)N[C@@H](Cc1ccc(O)cc1)C(=O)NCC(=O)N[C@@H](Cc1c[nH]c2ccccc12)C(=O)N[C@H](C(=O)N[C@@H](CC(=O)O)C(=O)N[C@@H](Cc1cccc2ccccc12)C(N)=O)c1ccccc1 | Gastrin/cholecystokinin type B receptor (CCKBR, Homo sapiens, UniProt P32239) | ligand displacement | – | radioligand | – | – | 0.184
Fc1ccc(CC(c2ccccc2)N2CCCC2)cc1 (stereo not shown) | Sigma intracellular receptor 2 (Tmem97, Rattus norvegicus, UniProt Q5U3Y7) | ligand displacement | – | radioligand | – | – | > 10
COCCn1c2nc(=O)n(-c3ccccc3)c(=O)c-2nc2ccccc21 | mRNA cap guanine-N(7) methyltransferase (RNMT, Homo sapiens, UniProt O43148) | enzyme activity | inhibitor | – | – | – | 35.5
CCCCCCCCCCCCCCC(Br)C(=O)O (stereo not shown) | Palmitoyltransferase ZDHHC20 (ZDHHC20, Homo sapiens, UniProt Q5W0Z9) | enzyme activity | inhibitor | – | – | – | 5.33
CSCC[C@H](NC(=O)[C@H](CCC(N)=O)NC(=O)[C@H](C)NC(=O)[C@H](CO)NC(=O)[C@@H](N)CO)C(=O)N[C@@H](CC(N)=O)C(=O)N[C@@H](CC(C)C)C(=O)N[C@@H](CC(N)=O)C(=O)N[C@H](C(=O)N[C@@H](Cc1ccccc1)C(=O)N[C@@H](CC(C)C)C(=O)N[C@@H](CC(N)=O)C(=O)O)[C@@H](C)O | 1-deoxy-D-xylulose-5-phosphate synthase (dxs, Deinococcus radiodurans, UniProt Q9RUB5) | enzyme activity | inhibitor | absorbance | pH 7.6 | – | > 1000
CC[C@H](C)[C@H](NC(=O)[C@H](CC(C)C)NC(=O)CN)C(=O)N[C@H](C(=O)N[C@@H](CC(C)C)C(=O)N[C@@H](CO)C(=O)N[C@@H](Cc1ccc(O)cc1)C(=O)N[C@@H](Cc1c[nH]cn1)C(=O)N[C@@H](CC(C)C)C(=O)O)[C@@H](C)O | HLA class I histocompatibility antigen, B alpha chain | ligand displacement | – | radioligand | – | – | 14.3
CN(Cc1ccccc1)C(=O)Oc1nsnc1N1CCCCC1 | Fatty-acid amide hydrolase 1 (FAAH, Homo sapiens, UniProt O00519) | enzyme activity | inhibitor | – | – | cell membranes | 0.0631
CC[C@H](C)[C@H](NC(=O)[C@H](CCCNC(=N)N)NC(=O)[C@@H]1CCCN1C(=O)[C@H](C)N)C(=O)N[C@H](C(=O)N[C@@H](Cc1ccccc1)C(=O)NCC(=O)NCC(=O)N1CCC[C@H]1C(=O)O)[C@@H](C)O | HLA class I histocompatibility antigen, B alpha chain | ligand displacement | – | radioligand | – | – | 0.059
NC(=O)c1cccc(-c2cccc(OC(=O)NC3CCCCC3)c2)c1 | Monoglyceride lipase (MGLL, Homo sapiens, UniProt Q99685) | enzyme activity | inhibitor | absorbance | – | – | > 10
